Measurements: ChEMBL document CHEMBL1687785, “ampG gene of Pseudomonas aeruginosa and its role in β-lactamase expression” (2010)
Values after ≈ are worked out from the molar mass of the structure shown.

Legend:
Assay type in all cases: functional
Pseudomonas aeruginosa [1] = assay: Antimicrobial activity against Pseudomonas aeruginosa PAK after 16 to 20 hrs by broth microdilution method
Procedure, shortened: (§1)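 CLSI broth microdilution: 2-fold serial antibiotic dilutions in Mueller-Hinton broth, inoculated with about 10^4 cells per 100 μl from starter cultures grown to OD600 0.5. MIC is the lowest concentration preventing growth after 16-20 h at 37°C. Triplicate.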

Pseudomonas aeruginosa [2] = assay: Antimicrobial activity against ampGh1 deficient Pseudomonas aeruginosa PAO1 after 16 to 20 hrs by broth microdilution method
Procedure, shortened: (§2)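 CLSI broth microdilution in Mueller-Hinton broth, serial 2-fold antibiotic dilutions. Inoculum about 10^4 cells per well, taken from starter cultures grown to OD600 0.5. MIC was the lowest antibiotic concentration preventing growth after 16 to 20 h at 37°C. Each MIC was determined in triplicate.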

Pseudomonas aeruginosa [3] = assay: Antimicrobial activity against ampD, ampDh2, ampDh3 and ampG deficient Pseudomonas aeruginosa PAO1 after 16 to 20 hrs by broth microdilution method; procedure, shortened: as §2
Pseudomonas aeruginosa [4] = assay: Antimicrobial activity against ampG, ampGh1 deficient Pseudomonas aeruginosa PAK after 16 to 20 hrs by broth microdilution method; procedure, shortened: as §2
Pseudomonas aeruginosa [5] = assay: Antimicrobial activity against Pseudomonas aeruginosa isolate 2 obtained from cystic fibrosis patients after 16 to 20 hrs by broth microdilution method in presence of 120 uM carbonyl cyanide m-chlorophenyl-hydrazone
Procedure, shortened: (§3)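 CLSI broth microdilution in Mueller-Hinton broth with serial antibiotic dilutions. CCCP was added from a 10 mM DMSO stock to 120 μM final, then the bacterial culture was added as inoculum (about 10^4 cells from OD600 0.5 starter cultures). MIC was the lowest concentration preventing growth after 16 to 20 h at 37°C, run in triplicate.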

Pseudomonas aeruginosa [6] = assay: Antimicrobial activity against ampG deficient Pseudomonas aeruginosa PAK after 16 to 20 hrs by broth microdilution method; procedure, shortened: as §2
Pseudomonas aeruginosa [7] = assay: Antimicrobial activity against Pseudomonas aeruginosa isolate 11 obtained from cystic fibrosis patients after 16 to 20 hrs by broth microdilution method; procedure, shortened: as §1
Pseudomonas aeruginosa [8] = assay: Antimicrobial activity against Pseudomonas aeruginosa isolate 1 obtained from cystic fibrosis patients after 16 to 20 hrs by broth microdilution method; procedure, shortened: as §1
Pseudomonas aeruginosa [9] = assay: Antimicrobial activity against Pseudomonas aeruginosa isolate 8 obtained from cystic fibrosis patients after 16 to 20 hrs by broth microdilution method; procedure, shortened: as §2
Pseudomonas aeruginosa [10] = assay: Antimicrobial activity against ampGh1 deficient Pseudomonas aeruginosa PAK after 16 to 20 hrs by broth microdilution method in presence of 120 uM carbonyl cyanide m-chlorophenyl-hydrazone; procedure, shortened: as §3
Pseudomonas aeruginosa [11] = assay: Antimicrobial activity against Pseudomonas aeruginosa isolate 14 obtained from cystic fibrosis patients after 16 to 20 hrs by broth microdilution method in presence of 120 uM carbonyl cyanide m-chlorophenyl-hydrazone
Procedure, shortened: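 CLSI broth microdilution in Mueller-Hinton broth with CCCP added from a 10 mM DMSO stock to 120 μM final, alongside 2-fold serial antibiotic dilutions. Inoculum from starter cultures grown to OD600 0.5. MIC is the lowest concentration preventing growth after 16-20 h at 37°C. Triplicate.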

Escherichia coli = assay: Antimicrobial activity against gentamycin resistant Escherichia coli SNO301-1 harboring pEC1C carrying ampC, ampR from Enterobacter cloacae after 16 to 20 hrs by broth microdilution method
Procedure, shortened: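 CLSI broth microdilution: serial 2-fold β-lactam dilutions in Mueller-Hinton broth, inoculum about 10^4 cells from starter cultures at OD600 0.5; MIC read as lowest concentration preventing growth after 16 to 20 h at 37°C; triplicate determinations.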

Pseudomonas aeruginosa [12] = assay: Antimicrobial activity against Pseudomonas aeruginosa isolate 14 obtained from cystic fibrosis patients after 16 to 20 hrs by broth microdilution method; procedure, shortened: as §1

## CC1(C)S[C@@H]2[C@H](NC(=O)[C@H](N)c3ccccc3)C(=O)N2[C@H]1C(=O)O [AMPICILLIN]
Pseudomonas aeruginosa [1]
  MIC: 512 µg/mL (≈ 1470 µM)
Pseudomonas aeruginosa [2]
  MIC: 256 µg/mL (≈ 733 µM)
Pseudomonas aeruginosa [3]
  MIC: 16 µg/mL (≈ 45.8 µM)
Pseudomonas aeruginosa [4]
  MIC: 32 µg/mL (≈ 91.6 µM)
Pseudomonas aeruginosa [5]
  MIC: 256 µg/mL
Pseudomonas aeruginosa [6]
  MIC: 32 µg/mL (≈ 91.6 µM)
Pseudomonas aeruginosa [7]
  MIC: 512 µg/mL (≈ 1470 µM)
Pseudomonas aeruginosa [8]
  MIC: 512 µg/mL (≈ 1470 µM)
Pseudomonas aeruginosa [9]
  MIC: 256 µg/mL (≈ 733 µM)
Pseudomonas aeruginosa [10]
  MIC: 256 µg/mL
Pseudomonas aeruginosa [11]
  MIC: 8 µg/mL
Escherichia coli
  MIC: 1020 µg/mL (≈ 2930 µM)
Pseudomonas aeruginosa [12]
  MIC: 512 µg/mL (≈ 1470 µM)
